# Bioassay records (PubChem BioAssay)
# T cell HTS: T cell immune modulators affecting CD8 T cell-vesicle binding | 2C CD8+ T cell-vesicle binding, flow cytometry; stronger effect = lower value | response (vesicle binding), % at 7 µM | 330,000 tested, 0.068% active | AID 2052;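 active = response, share of CD8 T cells binding vesicles, and their 90th percentile fluorescence all below set limits, cut at about 80% in these data, passing the limit was not always enough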;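 also: values below 100% mean blocked vesicle binding to the CD8+ T cells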
#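 Benchmarks: naked versus QL9-loaded vesicles / Assay system: purified 2C TCR transgenic mouse naive CD8+ T cells / Technique: high-throughput flow cytometry with anti-B7-1 and anti-CD8 staining / Timing: Cell–vesicle co-incubation 1.5 h at 37 °C, staining 20 min on ice / Read-out: percent CD8+ FL2 mean versus row control / Probe or stimulus: QL9-loaded Drosophila micro-vesicles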
# MEKK2 WT-MEK5: raises or lowers MEK5 binding to wildtype human MEKK2 PB1 domain; 290,000 tested, 1.1% active; binding response (% of control), % at 10 µM; Q9Y2U5; AID 1531; bead flow cytometry, Alexa488-MEK5 binding to MEKK2 WT; actives lie on both sides; in the data active = binding response below about 67% or above about 130%
# Rce1 inh: inhibitors of yeast Ras-converting enzyme; yeast membranes, quenched prenylated peptide cleavage fluorescence; calls only; 290,000 tested, 0.27% active;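 active = fall in fluorescence gain of 50% or more versus controls, with final raw signal at or below 3038400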;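 also: plate controls were neutral control wells for no effect and wells lacking membranes for full effect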
# UCH37 DUB inh: inhibitors of human deubiquitinating enzyme UCH37; Q9Y5K5; purified proteasome/UCH37, Ub-AMC cleavage fluorescence; inhibition, % (no concentration beside the values); 330,000 tested, 0.33% active;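 active = mean inhibition over replicate wells above about 20%, limit read from the data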;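 also: 0% = compound-free wells with enzyme and 100% = wells lacking proteasome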
# Target sequence (Q9Y5K5 whole entry, looked up): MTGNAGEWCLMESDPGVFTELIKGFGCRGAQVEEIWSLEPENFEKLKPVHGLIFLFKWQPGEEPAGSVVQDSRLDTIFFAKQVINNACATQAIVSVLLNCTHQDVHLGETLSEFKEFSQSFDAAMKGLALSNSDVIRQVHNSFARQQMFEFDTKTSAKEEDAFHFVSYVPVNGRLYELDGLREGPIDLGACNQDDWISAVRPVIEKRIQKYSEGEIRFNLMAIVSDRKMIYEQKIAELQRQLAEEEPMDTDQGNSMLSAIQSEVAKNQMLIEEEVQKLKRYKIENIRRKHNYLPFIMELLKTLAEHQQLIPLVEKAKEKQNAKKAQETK
#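 Material: Human UCH37 enzyme supplied as purified proteasome complex | Schedule: 30 min preincubation with enzyme, 25 min cleavage at room temperature | Detection: AMC fluorescence 355/460 nm | Measure: % inhibition of Ub-AMC cleavage fluorescence | Controls: Wells without proteasome as full block, compound-free enzyme plus substrate as uninhibited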
# MEKK2mut PB1 HTS: signal of MEK5 binding to mutant human MEKK2 PB1 domain; bead flow cytometry, Alexa488-MEK5 binding to MEKK2 mutant; percent response, % at 10 µM; 290,000 tested, 0.35% active; AID 1530; in the data active = percent response above about 24%, passing the limit was not always enough
# MEKK3 PB1 HTS: MEKK3-MEK5 PB1 interaction, increase or decrease. Q99759. bead-based flow cytometry, Alexa488-MEK5 binding to MEKK3; actives lie on both sides; 0 = blocked by unlabeled MEK5, 100 = vehicle. binding response (% of control), % at 10 µM. 290,000 tested, 1.4% active. AID 1529;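 active = binding response more than 3 SD above or below the average of its plate-row segment, actives on both sides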;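 also: Alexa488 bead fluorescence after subtracting the streptavidin-only scavenger bead signal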
# MEKK2wt confirm: raises or lowers MEK5 binding to wildtype human MEKK2, retest | binding response (% of control), % at 10 µM | shares compounds with MEKK3 PB1 HTS | bead flow cytometry, Alexa488-MEK5 binding to MEKK2 WT; actives lie on both sides | 5,900 tested, 2.4% active; in the data active = binding response below about 16% or above about 210%; inactive = in between
# MEKK2mut-MEK5: signal of MEK5 binding to mutant human MEKK2, retest; shares compounds with MEKK3 PB1 HTS; bead flow cytometry, Alexa488-MEK5 binding to MEKK2 mutant; percent response, % at 10 µM; 5,900 tested, 2% active; AID 1893; in the data active = percent response mostly above about 71%, no sharp cut-off; inactive = mostly below about 38%;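 also: higher means compound restores mutant binding toward wildtype level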
# MEKK3-MEK5 inh: MEKK3-MEK5 PB1 inhibition, single concentration confirmation; bead flow cytometry, Alexa488-MEK5 binding to MEKK3; stronger effect = lower value; AID 1894; binding response (% of control), % at 10 µM; 5,900 tested, 1.8% active; shares compounds with MEKK3 PB1 HTS;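 active = binding response below 72% of control, or above a set upper limit, though filed actives all read lower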;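 also: 100% = DMSO only wells and 0% = binding blocked by excess unlabeled MEK5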
# * marks the source's active call; other numbers are inactive results; i = inactive; / = no result shown; + = active, no number; [ ] = another dose, or the depositor's remark. Most compounds without a hit are left out; they make up all but 2.5% or so of the library.
SMILES,T cell HTS,MEKK2 WT-MEK5,Rce1 inh,UCH37 DUB inh,MEKK2mut PB1 HTS,MEKK3 PB1 HTS,MEKK2wt confirm,MEKK2mut-MEK5,MEKK3-MEK5 inh
O=C(NN=Cc1ccoc1)c1ccc(Br)cc1,/,/,/,1,/,/,/,/,/
Cc1cc(Cc2ccc(N)c(C)c2)ccc1N,352,100,i,2,1,97,/,/,/
CC(C)(C)NC(=O)COC(=O)CNC(=O)c1cc(Cl)cc([N+](=O)[O-])c1,221,106,/,3,0,131*,92,-8,89
O=C(Cn1cc[n+](CC(=O)c2ccc(Cl)cc2Cl)c1)c1ccc(Cl)cc1Cl,434,174*,i,7,39,109,153,24,108
O=C(CN1CCOCC1)Nc1ncc(Cc2cccc(Cl)c2)s1,389,109,i,-1,0,152*,105,3,106
CN(C)CCCNc1oc(-c2ccccc2Cl)nc1S(=O)(=O)c1ccc(F)cc1,i,127,i,3,23,105,/,/,/
O=C(NCc1ccco1)C1CCN(c2ccc(S(=O)(=O)N3CCOCC3)cc2[N+](=O)[O-])CC1,214,79,i,2,-10,71*[inhibitor],100,-1,102
Cc1ccc(N(C(=O)CS(=O)CC(=O)Nc2ccc(F)cc2)C(C(=O)NC2CCCCC2)c2ccco2)cc1 (stereo not given),271,105,i,3,0,132*,99,7,102
CCN(CC)CCNC(=S)Nc1ccc2nc(N3CCCC3)cc(C)c2c1,130,103,i,-20,-2,112,/,/,/
O=c1c2sccc2nc(SCc2ccc([N+](=O)[O-])cc2)n1Cc1ccccn1,i,96,i,3,1,63*[inhibitor],100,-1,104
N=C1/C(=C\c2coc3ccccc3c2=O)C(=O)N=C2SC(c3ccncc3)=NN12,204,67,i,-9,-10,70*[inhibitor],101,2,101
Cc1ccccc1Oc1nc2c(C)cccn2c(=O)c1/C=C(\C#N)C(=O)Nc1c(C)n(C)n(-c2ccccc2)c1=O,508,102,i,-14,0,137*,68,-18,65*
CCOc1cc(CNCCN2CCOCC2)ccc1OCc1ccccc1Cl,87,104,i,2,-1,96,/,/,/
C=C(C)CN=c1scc(C)n1N=Cc1ccco1,/,/,/,7,/,/,/,/,/
COc1ccc(-c2[nH]ncc2C=NNC(=O)c2cccc([N+](=O)[O-])c2)cc1OC,/,/,/,4,/,/,/,/,/
COc1ccc(C(C)=NNC(=O)CNC(=O)c2ccncc2)cc1,/,/,/,7,/,/,/,/,/
O=C1c2cccc3cccc(c23)C(=O)N1CC1CCN(CC(O)COc2ccc3ccccc3c2)CC1 (stereo not given),i,/,i,-25,/,/,/,/,/
O=C(CCC(=O)Nc1ccc(F)cc1)NN=Cc1cccnc1,/,/,/,0,/,/,/,/,/
CC(C)=N/N=C(/c1ccc([N+](=O)[O-])cc1)C12CN3CN(CN(C3)C1)C2,225,/,i,/,+,148*,100,-6,103
Cc1ccc(-c2nn(-c3ccccc3)cc2/C=C/C(=O)OCC(=O)NC2CC2)o1,425,116,i,i,5,131*,96,-7,89
C=C1CCN([C@@H](CC(C)C)C(=O)NCc2ccccc2)S(=O)(=O)c2ccccc21,712,105,i,-2,2,103,/,/,/
O=C(NCCNC(=O)c1cc(OCC(F)(F)F)ccc1OCC(F)(F)F)Nc1cccc(C(F)(F)F)c1,412,142*,i,4,11,103,111,4,103
